These results are taken from ChEMBL document CHEMBL2385045, “Discovery of novel 4-(2-fluorophenoxy)quinoline derivatives bearing 4-oxo-1,4-dihydrocinnoline-3-carboxamide moiety as c-Met kinase inhibitors” (Bioorg Med Chem, 2013).

The subject of one assay is A549. Put plainly: Cytotoxicity against c-Met-dependent human A549 cells assessed as growth inhibition after 72 hrs by MTT assay. Particulars: A549, 72 h. For orientation: Tetrazolium assays rely on reduction of a dye to a coloured formazan, in cell work by metabolically active cells.
The target of assay [1] is Hepatocyte growth factor receptor (Homo sapiens, UniProt P08581). Description: Inhibition of c-Met (unknown origin) using poly (Glu, Tyr) 4:1 as substrate after 30 mins by HTRF assay. (In general: In TR-FRET formats the signal depends on donor and acceptor labels being close together.)
Another assay relates to SMMC-7721. Description: Cytotoxicity against c-Met-dependent human SMMC7721 cells assessed as growth inhibition after 72 hrs by MTT assay. It counts as functional, cell-based. The following applies: SMMC-7721, 72 h. The method in brief: (§1)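 Cells grown in MEM with 10% FBS. About 4×10³ cells/well were seeded and incubated 24 h at 37 °C, 5% CO₂, then exposed to compound for 72 h. MTT was added (terminal 5 µg/mL) for 4 h at 37 °C, and formazan was dissolved in DMSO. IC50 is the mean of three determinations.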

The target of assay [2] is Epidermal growth factor receptor (Homo sapiens, UniProt P00533). Description: Inhibition of EGFR (unknown origin) using poly (Glu, Tyr) 4:1 as substrate after 30 mins by HTRF assay. The method in brief: (§2)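 HTRF kinase assay on plates precoated with 20 µg/mL poly(Glu,Tyr) 4:1. ATP (10 mM solution) in 50 mM HEPES pH 7.0 buffer with DTT, MgCl₂, MnCl₂ and 0.1% NaN₃. Compound in 1% DMSO; reaction started with purified kinase and run 30 min at 25 °C. Stopped with Streptavidin-XL665 plus TK antibody cryptate and read at 320/615. Inhibition relative to enzyme and no-enzyme controls; IC50 from the inhibition curves.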

Assay [3] addresses Mast/stem cell growth factor receptor Kit (Homo sapiens, UniProt P10721). Description: Inhibition of c-Kit (unknown origin) using poly (Glu, Tyr) 4:1 as substrate after 30 mins by HTRF assay. The gist of the method:
as §2

The test system of a further assay is HT-29. Put plainly: Cytotoxicity against c-Met-dependent human HT-29 cells assessed as growth inhibition after 72 hrs by MTT assay. Particulars: HT-29, 72 h.
Assay [4] concerns the target T1, Receptor-type tyrosine-protein kinase FLT3 (Homo sapiens, UniProt P36888).
T1 sequence (P36888 whole entry): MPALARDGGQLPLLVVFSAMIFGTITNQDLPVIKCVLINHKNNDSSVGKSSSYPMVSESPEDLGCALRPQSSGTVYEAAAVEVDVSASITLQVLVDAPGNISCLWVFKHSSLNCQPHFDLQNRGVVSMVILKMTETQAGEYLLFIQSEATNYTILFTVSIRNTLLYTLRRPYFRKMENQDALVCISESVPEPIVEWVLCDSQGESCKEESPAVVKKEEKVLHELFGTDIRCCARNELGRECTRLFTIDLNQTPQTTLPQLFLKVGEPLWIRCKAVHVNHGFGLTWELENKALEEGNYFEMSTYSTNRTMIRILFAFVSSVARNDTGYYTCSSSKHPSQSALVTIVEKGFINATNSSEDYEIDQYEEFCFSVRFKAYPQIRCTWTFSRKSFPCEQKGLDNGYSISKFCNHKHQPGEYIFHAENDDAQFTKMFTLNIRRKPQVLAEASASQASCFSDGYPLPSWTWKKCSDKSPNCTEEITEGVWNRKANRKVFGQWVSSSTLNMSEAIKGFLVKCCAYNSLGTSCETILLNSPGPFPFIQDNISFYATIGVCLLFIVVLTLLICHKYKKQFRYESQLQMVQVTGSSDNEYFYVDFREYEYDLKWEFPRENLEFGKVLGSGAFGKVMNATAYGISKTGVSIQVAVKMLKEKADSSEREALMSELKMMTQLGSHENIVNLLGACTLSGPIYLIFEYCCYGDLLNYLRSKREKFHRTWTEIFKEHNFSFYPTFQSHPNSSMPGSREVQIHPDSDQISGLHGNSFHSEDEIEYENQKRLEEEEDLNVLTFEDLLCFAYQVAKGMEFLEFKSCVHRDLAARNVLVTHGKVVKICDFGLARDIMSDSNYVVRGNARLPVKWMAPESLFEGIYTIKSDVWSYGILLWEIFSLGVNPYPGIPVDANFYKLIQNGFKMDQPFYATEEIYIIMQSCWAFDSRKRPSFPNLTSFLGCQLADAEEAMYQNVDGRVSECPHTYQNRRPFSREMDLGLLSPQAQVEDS
Put plainly: Inhibition of Flt-3 (unknown origin) using poly (Glu, Tyr) 4:1 as substrate after 30 mins by HTRF assay. The gist of the method:
as §2

Assay [5] in a line: Cytotoxicity against c-Met-independent human H460 cells assessed as growth inhibition after 72 hrs by MTT assay. The following applies: NCI-H460, 72 h.
The next assay has as its system MKN-45. Description: Cytotoxicity against c-Met-dependent human MKN45 cells assessed as growth inhibition after 72 hrs by MTT assay. Particulars: MKN-45, 72 h.
The target in assay [6] is Vascular endothelial growth factor receptor 2 (Homo sapiens, UniProt P35968). Put plainly: Inhibition of VEGFR-2 (unknown origin) using poly (Glu, Tyr) 4:1 as substrate after 30 mins by HTRF assay. The gist of the method: as §2
The target of assay [7] is Platelet-derived growth factor receptor alpha (Homo sapiens, UniProt P16234). Description: Inhibition of PDGFRalpha (unknown origin) using poly (Glu, Tyr) 4:1 as substrate after 30 mins by HTRF assay. The gist of the method:
as §2

Assay [8] can be described thus: Cytotoxicity against c-Met-dependent human U87MG cells assessed as growth inhibition after 72 hrs by MTT assay. In kind it is functional, cell-based, U-87MG ATCC. Particulars: U-87 MG. The method in brief: as §1

A word on the IC50: it is the concentration that inhibits the measured activity by half.

Consider `COc1cc2c(Oc3ccc(NC(=O)c4nn(-c5ccccc5C(F)(F)F)c5ccccc5c4=O)cc3F)ccnc2cc1OCCCN1CCCC1`, for which the IC50 was 35 nM in the assay with A549; 0.59 nM in [1]; 250 nM in the assay on SMMC-7721; more than 10000 nM in [2]; 3.9 nM in assay [3]; 110 nM in the assay with HT-29. For the same molecule, the half-maximal inhibitory concentration (IC50) amounted to 8.5 nM in [4]; 55 nM in [5]; 22 nM in the assay with MKN-45; 15.4 nM in assay [6]; 27.3 nM in assay [7]; 350 nM in assay [8].
